Results published in ChEMBL document CHEMBL1145928, “Guanidino N-substituted and N,N-disubstituted derivatives of the kappa-opioid antagonist GNTI” (J Med Chem, 2003).

Legend:
[1] = target: T1, Opioid receptors; delta & kappa (Homo sapiens) (UniProt P41145+P41143); assay: Ratio of (Ke) delta-opioid receptor to that of (Ke) kappa-opioid receptor; type: protein assay
Method in brief: (§1)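 Selectivity ratios taken from [35S]GTPγS antagonist values in CHO membranes expressing cloned human receptors (μ with DAMGO, δ with Cl-DPDPE, κ with U69,593), as μ/κ and δ/κ. Values are means of five or six experiments.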

Mu-type opioid receptor [2] = target: T2, Mu-type opioid receptor (Homo sapiens, UniProt P35372); assay: Antagonistic activity against cloned human Opioid receptor mu 1 using DAMGO as ligand in [35S]GTP-gamma-S, assay; type: functional
T2 sequence (P35372 whole entry): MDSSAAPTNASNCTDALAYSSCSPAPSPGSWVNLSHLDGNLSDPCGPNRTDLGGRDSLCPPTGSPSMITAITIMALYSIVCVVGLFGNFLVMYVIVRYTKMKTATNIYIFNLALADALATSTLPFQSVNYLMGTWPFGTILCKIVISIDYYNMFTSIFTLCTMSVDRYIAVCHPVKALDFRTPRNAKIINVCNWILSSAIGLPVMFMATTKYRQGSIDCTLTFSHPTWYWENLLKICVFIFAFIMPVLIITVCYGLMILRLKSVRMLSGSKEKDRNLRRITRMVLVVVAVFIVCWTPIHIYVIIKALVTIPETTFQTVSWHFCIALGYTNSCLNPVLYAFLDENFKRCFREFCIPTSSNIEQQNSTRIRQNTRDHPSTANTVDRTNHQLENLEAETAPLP

[3] = target: T3, Kappa-type opioid receptor (Homo sapiens, UniProt P41145); assay: Antagonistic activity against cloned human Opioid receptor kappa 1 using U69,593 as ligand in [35S]GTP-gamma-S, assay; type: functional
T3 sequence (P41145 whole entry): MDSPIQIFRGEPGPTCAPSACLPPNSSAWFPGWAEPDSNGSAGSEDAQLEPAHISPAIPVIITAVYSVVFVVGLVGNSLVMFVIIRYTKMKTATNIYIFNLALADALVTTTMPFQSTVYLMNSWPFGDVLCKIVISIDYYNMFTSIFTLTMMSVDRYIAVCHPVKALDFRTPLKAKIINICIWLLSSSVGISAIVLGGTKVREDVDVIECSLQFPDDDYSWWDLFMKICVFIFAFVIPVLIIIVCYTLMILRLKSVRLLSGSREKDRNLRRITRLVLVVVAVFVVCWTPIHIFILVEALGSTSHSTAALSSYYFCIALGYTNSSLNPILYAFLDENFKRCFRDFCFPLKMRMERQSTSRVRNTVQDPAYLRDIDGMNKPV

[4] = target: T3, Kappa-type opioid receptor; assay: Binding affinity against cloned human Opioid receptor kappa 1 transfected into chinese hamster ovary cells using [3H]U-69593 as radioligand; type: cell-based
Method in brief: (§2)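 Competition binding in CHO cells transfected with cloned human opioid receptors, using [3H]DAMGO (μ), [3H]Cl-DPDPE (δ) and [3H]U69,593 (κ) as displaced radioligands. Hill slopes were examined. Data are averages of two experiments, each run in triplicate.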

[5] = target: T4, Delta-type opioid receptor (Homo sapiens, UniProt P41143); assay: Binding affinity against cloned human Opioid receptor delta 1 transfected into chinese hamster ovary cells using [3H]Cl-DPDPE as radioligand; type: cell-based; method in brief: as §2
T4 sequence (P41143 whole entry): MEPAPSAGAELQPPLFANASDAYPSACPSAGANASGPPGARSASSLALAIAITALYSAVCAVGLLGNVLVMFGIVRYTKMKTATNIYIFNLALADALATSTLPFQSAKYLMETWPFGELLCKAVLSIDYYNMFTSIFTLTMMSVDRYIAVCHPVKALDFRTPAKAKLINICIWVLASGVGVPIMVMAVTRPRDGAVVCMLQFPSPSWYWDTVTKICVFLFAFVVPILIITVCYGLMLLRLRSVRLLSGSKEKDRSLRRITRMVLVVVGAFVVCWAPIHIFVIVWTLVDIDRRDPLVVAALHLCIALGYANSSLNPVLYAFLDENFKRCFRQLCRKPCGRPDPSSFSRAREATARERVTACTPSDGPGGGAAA

[6] = target: T1, Opioid receptors; delta & kappa (Homo sapiens); assay: Ratio of (Ki) delta-opioid receptor to that of (Ki) kappa-opioid receptor; type: protein assay
Method in brief: (§3)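 Ki ratios μ/κ and δ/κ from competition binding in CHO cells with cloned human receptors, displacing [3H]DAMGO, [3H]Cl-DPDPE or [3H]U69,593. Data are averages of two experiments, each run in triplicate.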

[7] = target: T4, Delta-type opioid receptor; assay: Antagonistic activity against cloned human Opioid receptor delta 1 using DPDPE as ligand in [35S]GTP-gamma-S, assay; type: functional
Mu-type opioid receptor [8] = target: T2, Mu-type opioid receptor; assay: Binding affinity against cloned human Opioid receptor mu 1 transfected into chinese hamster ovary cells using [3H]DAMGO as radioligand; type: cell-based; method in brief: as §2
[9] = target: T5, Opioid receptors; mu & kappa (Homo sapiens) (UniProt P41145+P35372); assay: Ratio of (Ki) mu-opioid receptor to that of (Ki) kappa-opioid receptor; type: protein assay; method in brief: as §3
T5 sequence (P35372 whole entry, looked up): as the sequence (P35372 whole entry) above
T5 sequence (P41145 whole entry, looked up): as the sequence (P41145 whole entry) above

[10] = target: T5, Opioid receptors; mu & kappa (Homo sapiens); assay: Ratio of (Ke) mu-opioid receptor to that of (Ke) kappa-opioid receptor; type: protein assay; method in brief: as §1

T1 sequence (P41143 whole entry, looked up): as the sequence (P41143 whole entry) above
T1 sequence (P41145 whole entry, looked up): as the sequence (P41145 whole entry) above

SMILES	Ratio [1]	Ke (Mu-type opioid receptor [2])	Ke [3]	Ki [4]	Ki [5]	Ratio [6]	Ke [7]	Ki (Mu-type opioid receptor [8])	Ratio [9]	Ratio [10]
N/C(=N\CCc1ccc2[nH]c3c(c2c1)C[C@@]1(O)[C@H]2Cc4ccc(O)c5c4[C@@]1(CCN2CC1CC1)[C@H]3O5)NCc1ccc(N)cc1	4	1.57 nM	0.25 nM	0.95 nM	5.05 nM	5	0.95 nM	7.78 nM	8	6
CCCN/C(=N\CC1CC1)Nc1ccc2[nH]c3c(c2c1)C[C@@]1(O)[C@H]2Cc4ccc(O)c5c4[C@@]1(CCN2CC1CC1)[C@H]3O5	79	3.26 nM	0.08 nM	2.38 nM	15.5 nM	6.5	6.31 nM	22.4 nM	9	41
Oc1ccc2c3c1O[C@H]1c4[nH]c5ccc(N/C(=N/CC6CC6)NCc6ccccc6)cc5c4C[C@@]4(O)[C@@H](C2)N(CC2CC2)CC[C@]314	19	2.75 nM	0.17 nM	3.91 nM	18.1 nM	5	3.28 nM	17.7 nM	4.5	16
N=C(N)NCc1ccc2[nH]c3c(c2c1)C[C@@]1(O)[C@H]2Cc4ccc(O)c5c4[C@@]1(CCN2CC1CC1)[C@H]3O5	389	3.23 nM	0.04 nM	0.18 nM	70 nM	389	15.5 nM	36.9 nM	205	81
CCCC/N=C(\NCCCC)NCCc1ccc2[nH]c3c(c2c1)C[C@@]1(O)[C@H]2Cc4ccc(O)c5c4[C@@]1(CCN2CC1CC1)[C@H]3O5	3	4.62 nM	0.39 nM	4.8 nM	6.73 nM	1.5	1.05 nM	7.89 nM	1.5	12
N/C(=N/Cc1cccc(O)c1)Nc1ccc2[nH]c3c(c2c1)C[C@@]1(O)[C@H]2Cc4ccc(O)c5c4[C@@]1(CCN2CC1CC1)[C@H]3O5	33	4.28 nM	0.13 nM	2.74 nM	17.6 nM	6	4.35 nM	14.2 nM	5	33
N/C(=N/Cc1ccc(N)cc1)Nc1ccc2[nH]c3c(c2c1)C[C@@]1(O)[C@H]2Cc4ccc(O)c5c4[C@@]1(CCN2CC1CC1)[C@H]3O5	120	1.22 nM	0.09 nM	0.63 nM	23.9 nM	68	10.8 nM	7.89 nM	13	14
N=C(N)NCCc1ccc2[nH]c3c(c2c1)C[C@@]1(O)[C@H]2Cc4ccc(O)c5c4[C@@]1(CCN2CC1CC1)[C@H]3O5	2	1.25 nM	0.4 nM	0.49 nM	4.93 nM	10	0.88 nM	5.69 nM	12	3
CCC/N=C(\NCCC)Nc1ccc2[nH]c3c(c2c1)C[C@@]1(O)[C@H]2Cc4ccc(O)c5c4[C@@]1(CCN2CC1CC1)[C@H]3O5	9	4.59 nM	0.26 nM	2.72 nM	8.52 nM	3	2.43 nM	9.83 nM	4	18
CCCC/N=C(\NCCCC)Nc1ccc2[nH]c3c(c2c1)C[C@@]1(O)[C@H]2Cc4ccc(O)c5c4[C@@]1(CCN2CC1CC1)[C@H]3O5	12	5.66 nM	0.44 nM	6.96 nM	15 nM	2	5.24 nM	18.3 nM	3	13
N/C(=N\CCc1ccc2[nH]c3c(c2c1)C[C@@]1(O)[C@H]2Cc4ccc(O)c5c4[C@@]1(CCN2CC1CC1)[C@H]3O5)NCc1ccccc1	10	2.94 nM	0.13 nM	1.42 nM	7.24 nM	5	1.36 nM	3.54 nM	2	23
N/C(=N/Cc1ccc(O)cc1)Nc1ccc2[nH]c3c(c2c1)C[C@@]1(O)[C@H]2Cc4ccc(O)c5c4[C@@]1(CCN2CC1CC1)[C@H]3O5	183	12.7 nM	0.1 nM	3.26 nM	41.9 nM	13	18.3 nM	14.7 nM	4.5	127
N/C(=N\CCc1ccc2[nH]c3c(c2c1)C[C@@]1(O)[C@H]2Cc4ccc(O)c5c4[C@@]1(CCN2CC1CC1)[C@H]3O5)NCc1ccc(Cl)cc1	6	2.61 nM	0.23 nM	2.41 nM	19.2 nM	8	1.48 nM	7.74 nM	3	11
N/C(=N/Cc1ccc([N+](=O)[O-])cc1)Nc1ccc2[nH]c3c(c2c1)C[C@@]1(O)[C@H]2Cc4ccc(O)c5c4[C@@]1(CCN2CC1CC1)[C@H]3O5	93	3.71 nM	0.18 nM	1.61 nM	95.8 nM	60	16.7 nM	26.3 nM	16	21
N/C(=N/Cc1ccccc1)Nc1ccc2[nH]c3c(c2c1)C[C@@]1(O)[C@H]2Cc4ccc(O)c5c4[C@@]1(CCN2CC1CC1)[C@H]3O5	68	1.41 nM	0.06 nM	0.86 nM	26.8 nM	31	4.09 nM	10.5 nM	12	24
N/C(=N/Cc1ccc(Cl)cc1)Nc1ccc2[nH]c3c(c2c1)C[C@@]1(O)[C@H]2Cc4ccc(O)c5c4[C@@]1(CCN2CC1CC1)[C@H]3O5	55	5.24 nM	0.14 nM	0.66 nM	85 nM	129	7.67 nM	29.8 nM	45	37
N/C(=N\CCc1ccc2[nH]c3c(c2c1)C[C@@]1(O)[C@H]2Cc4ccc(O)c5c4[C@@]1(CCN2CC1CC1)[C@H]3O5)NCc1ccc([N+](=O)[O-])cc1	8	2.2 nM	0.17 nM	2.14 nM	11.7 nM	5	1.34 nM	9.21 nM	4	13
